Assay results from ChEMBL document CHEMBL2384977, “Synthesis and biological evaluation of novel styryl benzimidazole derivatives as probes for imaging of neurofibrillary tangles in Alzheimer's disease” (Bioorg Med Chem, 2013).
Blank lines part the entries; values can stand above or below the compound they belong to.

Key:
Intestine [1] = assay: Biodistribution in ddY mouse intestine at 13.2 to 20.6 kBq, iv measured at 60 mins by gamma counting analysis; type: ADME, organism-based; details: in vivo, 1 h
Outline: (§1)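 Male ddY mice, 5 weeks old, received the 125I-labelled tracer (13.2–20.6 kBq) intravenously in the tail vein, in 100 µL saline containing ethanol. Animals were sacrificed at 2, 10, 30 and 60 min. Tissue radioactivity is expressed as %ID/g, mean (SD) of 5 animals.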

Spleen [2] = assay: Biodistribution in ddY mouse spleen at 13.2 to 20.6 kBq, iv measured at 60 mins by gamma counting analysis; type: ADME, organism-based; details: in vivo, 1 h; outline: as §1
Pancreas [3] = assay: Biodistribution in ddY mouse pancreas at 13.2 to 20.6 kBq, iv measured at 60 mins by gamma counting analysis; type: ADME, organism-based; details: in vivo, 1 h; outline: as §1
Heart [4] = assay: Biodistribution in ddY mouse heart at 13.2 to 20.6 kBq, iv measured at 60 mins by gamma counting analysis; type: ADME, organism-based; details: in vivo, 1 h; outline: as §1
Lung [5] = assay: Biodistribution in ddY mouse lung at 13.2 to 20.6 kBq, iv measured at 60 mins by gamma counting analysis; type: ADME, organism-based; details: in vivo, 1 h; outline: as §1
Stomach [6] = assay: Biodistribution in ddY mouse stomach at 13.2 to 20.6 kBq, iv measured per organ at 60 mins by gamma counting analysis; type: ADME, organism-based; details: in vivo, 1 h
Outline: (§2)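 Male ddY mice, 5 weeks old, were injected in the tail vein with the 125I tracer (13.2–20.6 kBq) in 100 µL saline containing ethanol. Sacrifice at 2, 10, 30 and 60 min. Stomach radioactivity is expressed as %ID per whole organ, mean (SD) of 5 animals.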

Brain [7] = assay: Biodistribution in ddY mouse brain at 13.2 to 20.6 kBq, iv measured at 60 mins by gamma counting analysis; type: ADME, organism-based; details: in vivo, 1 h; outline: as §1
Blood [8] = assay: Biodistribution in ddY mouse blood at 13.2 to 20.6 kBq, iv measured at 60 mins by gamma counting analysis; type: ADME, organism-based; details: in vivo, 1 h; outline: as §1
Liver [9] = assay: Biodistribution in ddY mouse liver at 13.2 to 20.6 kBq, iv measured at 10 mins by gamma counting analysis; type: ADME, organism-based; details: in vivo; outline: as §1
Kidney [10] = assay: Biodistribution in ddY mouse kidney at 13.2 to 20.6 kBq, iv measured at 10 mins by gamma counting analysis; type: ADME, organism-based; details: in vivo; outline: as §1
Intestine [11] = assay: Biodistribution in ddY mouse intestine at 13.2 to 20.6 kBq, iv measured at 10 mins by gamma counting analysis; type: ADME, organism-based; details: in vivo; outline: as §1
Spleen [12] = assay: Biodistribution in ddY mouse spleen at 13.2 to 20.6 kBq, iv measured at 10 mins by gamma counting analysis; type: ADME, organism-based; details: in vivo; outline: as §1
Pancreas [13] = assay: Biodistribution in ddY mouse pancreas at 13.2 to 20.6 kBq, iv measured at 10 mins by gamma counting analysis; type: ADME, organism-based; details: in vivo; outline: as §1
Heart [14] = assay: Biodistribution in ddY mouse heart at 13.2 to 20.6 kBq, iv measured at 10 mins by gamma counting analysis; type: ADME, organism-based; details: in vivo; outline: as §1
Lung [15] = assay: Biodistribution in ddY mouse lung at 13.2 to 20.6 kBq, iv measured at 10 mins by gamma counting analysis; type: ADME, organism-based; details: in vivo; outline: as §1
Stomach [16] = assay: Biodistribution in ddY mouse stomach at 13.2 to 20.6 kBq, iv measured per organ at 10 mins by gamma counting analysis; type: ADME, organism-based; details: in vivo; outline: as §2
Brain [17] = assay: Biodistribution in ddY mouse brain at 13.2 to 20.6 kBq, iv measured at 10 mins by gamma counting analysis; type: ADME, organism-based; details: in vivo; outline: as §1
Blood [18] = assay: Biodistribution in ddY mouse blood at 13.2 to 20.6 kBq, iv measured at 10 mins by gamma counting analysis; type: ADME, organism-based; details: in vivo; outline: as §1
Liver [19] = assay: Biodistribution in ddY mouse liver at 13.2 to 20.6 kBq, iv measured at 30 mins by gamma counting analysis; type: ADME, organism-based; details: in vivo, 0.5 h; outline: as §1
Kidney [20] = assay: Biodistribution in ddY mouse kidney at 13.2 to 20.6 kBq, iv measured at 30 mins by gamma counting analysis; type: ADME, organism-based; details: in vivo, 0.5 h; outline: as §1
Intestine [21] = assay: Biodistribution in ddY mouse intestine at 13.2 to 20.6 kBq, iv measured at 30 mins by gamma counting analysis; type: ADME, organism-based; details: in vivo, 0.5 h; outline: as §1
Spleen [22] = assay: Biodistribution in ddY mouse spleen at 13.2 to 20.6 kBq, iv measured at 30 mins by gamma counting analysis; type: ADME, organism-based; details: in vivo, 0.5 h; outline: as §1
Pancreas [23] = assay: Biodistribution in ddY mouse pancreas at 13.2 to 20.6 kBq, iv measured at 30 mins by gamma counting analysis; type: ADME, organism-based; details: in vivo, 0.5 h; outline: as §1
Heart [24] = assay: Biodistribution in ddY mouse heart at 13.2 to 20.6 kBq, iv measured at 30 mins by gamma counting analysis; type: ADME, organism-based; details: in vivo, 0.5 h; outline: as §1
Lung [25] = assay: Biodistribution in ddY mouse lung at 13.2 to 20.6 kBq, iv measured at 30 mins by gamma counting analysis; type: ADME, organism-based; details: in vivo, 0.5 h; outline: as §1
Stomach [26] = assay: Biodistribution in ddY mouse stomach at 13.2 to 20.6 kBq, iv measured per organ at 30 mins by gamma counting analysis; type: ADME, organism-based; details: in vivo, 0.5 h; outline: as §2
Brain [27] = assay: Biodistribution in ddY mouse brain at 13.2 to 20.6 kBq, iv measured at 30 mins by gamma counting analysis; type: ADME, organism-based; details: in vivo, 0.5 h; outline: as §1
Blood [28] = assay: Biodistribution in ddY mouse blood at 13.2 to 20.6 kBq, iv measured at 30 mins by gamma counting analysis; type: ADME, organism-based; details: in vivo, 0.5 h; outline: as §1
Liver [29] = assay: Biodistribution in ddY mouse liver at 13.2 to 20.6 kBq, iv measured at 60 mins by gamma counting analysis; type: ADME, organism-based; details: in vivo, 1 h; outline: as §1
Kidney [30] = assay: Biodistribution in ddY mouse kidney at 13.2 to 20.6 kBq, iv measured at 60 mins by gamma counting analysis; type: ADME, organism-based; details: in vivo, 1 h; outline: as §1
[31] = 1-Octanol-PBS buffer partition coefficient, log P of the compound at 0.37 MBq after 2 mins by gamma counting analysis; type: physicochemical
Brain [32] = assay: Ratio of drug level in ddY mouse brain at 13.2 to 20.6 kBq, iv measured at 2 mins to drug level in ddY mouse brain at 13.2 to 20.6 kBq, iv measured at 60 mins; type: ADME, organism-based; details: in vivo
Outline: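 Tail-vein injection of the 125I tracer (13.2–20.6 kBq, saline with ethanol) into male 5-week-old ddY mice. The ratio is brain uptake (%ID/g) at 2 min divided by brain uptake at 60 min, from groups of 5 animals.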

Brain [33] = assay: Biodistribution in ddY mouse brain at 13.2 to 20.6 kBq, iv measured at 2 mins by gamma counting analysis; type: ADME, organism-based; details: in vivo; outline: as §1
Stomach [34] = assay: Biodistribution in ddY mouse stomach at 13.2 to 20.6 kBq, iv measured per organ at 2 mins by gamma counting analysis; type: ADME, organism-based; details: in vivo; outline: as §2
Heart [35] = assay: Biodistribution in ddY mouse heart at 13.2 to 20.6 kBq, iv measured at 2 mins by gamma counting analysis; type: ADME, organism-based; details: in vivo; outline: as §1
Lung [36] = assay: Biodistribution in ddY mouse lung at 13.2 to 20.6 kBq, iv measured at 2 mins by gamma counting analysis; type: ADME, organism-based; details: in vivo; outline: as §1
Pancreas [37] = assay: Biodistribution in ddY mouse pancreas at 13.2 to 20.6 kBq, iv measured at 2 mins by gamma counting analysis; type: ADME, organism-based; details: in vivo; outline: as §1
Spleen [38] = assay: Biodistribution in ddY mouse spleen at 13.2 to 20.6 kBq, iv measured at 2 mins by gamma counting analysis; type: ADME, organism-based; details: in vivo; outline: as §1
Intestine [39] = assay: Biodistribution in ddY mouse intestine at 13.2 to 20.6 kBq, iv measured at 2 mins by gamma counting analysis; type: ADME, organism-based; details: in vivo; outline: as §1
Kidney [40] = assay: Biodistribution in ddY mouse kidney at 13.2 to 20.6 kBq, iv measured at 2 mins by gamma counting analysis; type: ADME, organism-based; details: in vivo; outline: as §1
Blood [41] = assay: Biodistribution in ddY mouse blood at 13.2 to 20.6 kBq, iv measured at 2 mins by gamma counting analysis; type: ADME, organism-based; details: in vivo; outline: as §1
Liver [42] = assay: Biodistribution in ddY mouse liver at 13.2 to 20.6 kBq, iv measured at 2 mins by gamma counting analysis; type: ADME, organism-based; details: in vivo; outline: as §1

- Drug uptake (Intestine [1]): 27.4 % ID/g
- Drug uptake (Spleen [2]): 2.46 % ID/g
- Drug uptake (Pancreas [3]): 1.43 % ID/g
- Drug uptake (Heart [4]): 1.13 % ID/g
- Drug uptake (Lung [5]): 1.44 % ID/g
- Drug uptake (Stomach [6]): 4.37 %ID
- Drug uptake (Brain [7]): 0.12 % ID/g
- Drug uptake (Blood [8]): 1.24 % ID/g
- Drug uptake (Liver [9]): 29.9 % ID/g
- Drug uptake (Kidney [10]): 5.04 % ID/g
- Drug uptake (Intestine [11]): 13.7 % ID/g
- Drug uptake (Spleen [12]): 4.87 % ID/g
- Drug uptake (Pancreas [13]): 1.93 % ID/g
- Drug uptake (Heart [14]): 2.84 % ID/g
- Drug uptake (Lung [15]): 3.55 % ID/g
- Drug uptake (Stomach [16]): 4.13 %ID
- Drug uptake (Brain [17]): 1.4 % ID/g
- Drug uptake (Blood [18]): 2.72 % ID/g
- Drug uptake (Liver [19]): 19.3 % ID/g
- Drug uptake (Kidney [20]): 2.54 % ID/g
- Drug uptake (Intestine [21]): 22.1 % ID/g
- Drug uptake (Spleen [22]): 2.71 % ID/g
- Drug uptake (Pancreas [23]): 0.69 % ID/g
- Drug uptake (Heart [24]): 1.48 % ID/g
- Drug uptake (Lung [25]): 1.62 % ID/g
- Drug uptake (Stomach [26]): 3.6 %ID
- Drug uptake (Brain [27]): 0.26 % ID/g
- Drug uptake (Blood [28]): 1.57 % ID/g
- Drug uptake (Liver [29]): 15.6 % ID/g
- Drug uptake (Kidney [30]): 3.25 % ID/g
- logP at 2 min [31]: 1.88
- Ratio (Brain [32]): 26.7
- Drug uptake (Brain [33]): 3.2 % ID/g
- Drug uptake (Stomach [34]): 1.7 %ID
- Drug uptake (Heart [35]): 8.31 % ID/g
- Drug uptake (Lung [36]): 9.09 % ID/g
- Drug uptake (Pancreas [37]): 4.99 % ID/g
- Drug uptake (Spleen [38]): 5.5 % ID/g
- Drug uptake (Intestine [39]): 4.09 % ID/g
- Drug uptake (Kidney [40]): 10.6 % ID/g
- Drug uptake (Blood [41]): 5.94 % ID/g
- Drug uptake (Liver [42]): 29.4 % ID/g
Compound: Nc1ccc(/C=C/c2nc3ccc([125I])cc3[nH]2)cc1

- Ratio (Brain [32]): 0.33
Compound: CNc1ccc(/N=N/c2nc3ccc([125I])cc3s2)cc1
